MsrA act – bovine MsrA enzyme activators, primary screen, biochemical, absorbance, HTS. Methionine sulfoxide reductase A (Bos taurus). purified bovine MsrA, absorbance read-out. activation, % at 10.6 µM. 0.3% of 360,000 active; in the data active = activation above about 7.5%;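 also: 0% = vehicle and 100% = reference activator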
MsrA inh – bovine MsrA enzyme inhibitors, primary screen, biochemical, absorbance, HTS; purified bovine MsrA, absorbance read-out; 0.75% of 360,000 active; inhibition, % at 15.5 µM; Methionine sulfoxide reductase A (Bos taurus);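 also: 0% = vehicle wells with enzyme and 100% = reference inhibitor wells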
DAGLB inh – DAGLB lipase inhibitors, primary screen, biochemical, fluorescence, HTS; HEK293T DAGLB membrane lysate, EnzChek fluorogenic substrate; 0.059% of 340,000 active; inhibition, % at 5.17 µM; Diacylglycerol lipase-beta (Homo sapiens), Q8NCG7; in the data active = inhibition above about 34%;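 also: 0% = enzyme with vehicle and 100% = wells lacking enzyme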
Target sequence (Q8NCG7 whole entry, looked up): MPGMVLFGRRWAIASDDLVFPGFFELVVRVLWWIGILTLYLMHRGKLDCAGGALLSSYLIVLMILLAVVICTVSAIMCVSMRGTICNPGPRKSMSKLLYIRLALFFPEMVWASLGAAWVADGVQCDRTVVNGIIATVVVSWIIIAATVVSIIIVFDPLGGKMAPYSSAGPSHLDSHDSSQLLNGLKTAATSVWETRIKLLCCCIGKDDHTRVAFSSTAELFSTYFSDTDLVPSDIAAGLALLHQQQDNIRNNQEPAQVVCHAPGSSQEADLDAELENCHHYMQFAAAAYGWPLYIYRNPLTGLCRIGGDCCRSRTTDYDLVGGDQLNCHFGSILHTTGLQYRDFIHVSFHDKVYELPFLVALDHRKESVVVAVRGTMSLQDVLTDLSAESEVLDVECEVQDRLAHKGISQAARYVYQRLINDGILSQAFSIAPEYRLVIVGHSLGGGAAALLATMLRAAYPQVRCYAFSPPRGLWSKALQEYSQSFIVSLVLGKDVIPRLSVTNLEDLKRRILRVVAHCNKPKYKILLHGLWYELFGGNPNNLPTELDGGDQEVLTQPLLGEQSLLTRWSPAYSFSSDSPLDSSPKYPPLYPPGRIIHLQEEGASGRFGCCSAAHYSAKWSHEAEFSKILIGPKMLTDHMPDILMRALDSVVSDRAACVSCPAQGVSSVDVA
SKN-1 block – suppressors of acrylamide-induced Pgst-4::GFP reporter in worms, primary screen, SKN-1 inhibitor project, whole organism, uHTS, GFP/RFP fluorescence ratio, strain VP596. C. elegans VP596 Pgst-4::GFP/RFP ratio, 24 h. inhibition, % at 21.8 µM. 0.49% of 360,000 active;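 active = interference check ratio from 0.5 to 1.5 plus GFP to RFP signal ratio inhibition reaching or exceeding a fixed threshold, cut at about 30% in these data, passing the limit was not always enough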
beta cell repl – inducers of MIN6 beta-cell proliferation, primary screen, ATP luminescence, uHTS. proliferation, % at 10 µM. MIN6 cells proliferation, ATPlite luminescence, 48 h; cells starved in 0.2% serum; 100% = growth in 10% serum. 0.29% of 330,000 active;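 active = compounds whose signal lies at least 3.5 SD above the mean of all wells on their plate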;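 also: 0% = DMSO-treated cells in low-serum medium and 100% = 10% serum control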
MT1-MMP act inh – blockers of MT1-MMP proenzyme processing, primary screen, HT1080 RFP-PRO-GFP cells, GFP/RFP fluorescence; Matrix metalloproteinase-14 (Homo sapiens), P50281; GFP/RFP ratio fluorescence, overnight; percent of plate control window, DMSO zero; GFP/RFP ratio change, % at 20 µM; 0.061% of 360,000 active;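 active = GFP/RFP ratio change of at least 30% with cell ATP level not reduced by more than half and red fluorescence within 50% of control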
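Material: RFP-PRO-GFP reporter HT1080 cells. Dosing: single-point 20 µM compound, 1% DMSO. Controls: DMSO and RFP-L50D-GFP cell wells. Timing: cells overnight before dosing, compound overnight, 37 °C, 5% CO2. Measure: GFP/RFP fluorescence ratio.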
MsrA inh confirm – bovine MsrA inhibitors, retest, confirmation, biochemical, absorbance, HTS; shares compounds with MsrA inh; purified bovine MsrA, absorbance read-out; inhibition, % at 15.5 µM; 41% of 2,300 active;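 also: coupled to thioredoxin reductase with NADPH and selenocystamine and DMSO as substrate; 0% = vehicle only and 100% = full effect of reference inhibitor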
The depositor's hits bear a star; nt = not tested or not shown. Sampled rows, rich in hits. Any-hit rate of the full collection: about 1.8%. Rule as the data show it, unless noted: active = inhibition above about 4.5%; inactive = the rest.

SMILES	MsrA act	MsrA inh	DAGLB inh	SKN-1 block	beta cell repl	MT1-MMP act inh	MsrA inh confirm
O=C(N/N=C/c1cc([N+](=O)[O-])ccc1O)C1CC1	-5.1	5.4*	2.4	-4.0	0.6	3.1	3.0
COC(=O)c1cc(-c2ccc(S(=O)(=O)N3CCCCC3)cc2)c(C(F)(F)F)s1	-3.1	0.1	-12.6	-9.4	-3.6	2.1	nt
O=Cc1cn(CC(=O)N2CCCc3ccccc32)c2ccccc12	0.4	0.3	2.9	29.3	3.2	-3.1	nt
CCN1/C(=C/C(C)=O)Sc2ccc(OC)cc21	-4.1	5.5*	0.7	9.9	-4.3	3.8	4.3
CCCNC1=C(N(C(C)=O)c2cccc(F)c2)C(=O)c2ccccc2C1=O	-8.6	21.6*	6.4	2.3	nt	-5.1	5.0*
O=C(CCCN1C(=O)S/C(=C\C=C\c2ccccc2)C1=O)Nc1ccc(O)cc1	-2.8	4.5	-1.2	5.1	-7.2	-0.4	nt
COc1ccc(-c2nc3ccccc3c(=O)[nH]2)cc1	-0.8	1.5	1.6	3.5	-3.0	-2.0	nt
CC(C)c1c(C(=O)N/N=C/c2ccco2)nnn1-c1nonc1N	-2.7	3.3	0.2	4.3	-1.5	4.7	nt
CN1c2ccsc2/C(=N/Nc2ccccc2)CS1(=O)=O	-6.8	5.3*	4.0	8.5	-5.3	-1.6	3.3
O=C1C(C=NCCCn2ccnc2)=C(O)c2ccccc21	-8.9	4.7*	1.4	1.3	2.0	6.0	1.9
Cc1cccc(/C=N\Nc2cn[nH]c(=O)c2Cl)c1	-4.2	8.1*	-0.3	-10.2	-3.7	12.8	5.0*
O=C(NCC1CCCO1)c1ccc(-c2ccccc2Cl)o1 (stereo not drawn)	-5.6	-0.7	-2.1	1.0	-4.5	0.0	nt
CC/C(O)=C1\C(=O)CCCC1=NCc1nc2ccccc2[nH]1	-7.8	1.3	-0.7	10.8	-3.5	4.5	nt
Cc1occc1C(=O)N/N=C/C=C/c1ccccc1	-6.0	5.5*	-2.6	13.2	-0.6	4.3	5.1*
CC(=O)c1ccc(N2CCN(C(=O)C(=O)c3cn(CC(=O)N4CCOCC4)c4ccccc34)CC2)cc1	-5.0	6.8*	-1.3	-6.9	nt	3.6	5.6*
CCCCn1c(C)cc(/C=C(\C#N)C(=O)O)c1C	-7.8	4.1	-2.1	8.8	0.0	2.6	nt
Cc1ncsc1C(=O)Nc1nc2c(s1)CC(C)CC2 (stereo not drawn)	-11.4	6.3*	-2.1	0.0	-2.6	0.6	1.5
O=C(O)CCCNC(=O)CC1S/C(=N/N=C/c2ccccc2O)NC1=O (stereo not drawn)	-6.9	4.8*	-4.6	4.1	-2.3	0.6	4.2
COc1ccc(OCc2cc(C(=O)N(C)Cc3nccn3C)no2)c2ccccc12	-7.2	-0.2	0.2	-15.8	0.5	0.9	nt
CCOC(=O)C1=CCN(S(=O)(=O)c2ccccc2Cl)C1c1cccc(Cl)c1 (stereo not drawn)	-0.4	-1.4	nt	2.4	nt	-2.3	nt
C#CCn1c(=NC(=O)c2ccc(S(=O)(=O)N3CCCc4ccccc43)cc2)sc2cc(S(N)(=O)=O)ccc21	-5.0	5.3*	-0.2	7.4	0.0	-21.8	3.6
NC1=NC(=O)/C(=C/c2cn(CCC(=O)O)nc2-c2ccc(F)cc2)S1	-6.4	5.0*	2.4	-2.6	0.0	1.2	3.5
CCOC(=O)CNS(=O)(=O)c1cc(-c2n[nH]c(=O)c3ccccc23)ccc1C	-1.9	0.7	2.0	9.2	nt	1.4	nt
Fc1ccc(-c2nnc(Cc3nnc(-c4ccc(F)cc4)o3)o2)cc1	-2.1	0.3	-3.3	-11.1	-1.4	-8.3	nt

Screens deposited in PubChem BioAssay by several laboratories.
